Here are results for three compounds from article PMC2913441 (Chemical biology & drug design, 2010).

Common to all, as to type: binding
The target in assay [1] is T1, Mdm2 (Homo sapiens, UniProt Q00987). Briefly: Interaction with Mdm2. As to conditions: result in words; assay not stated.
Target sequence in this assay (Q00987 whole entry): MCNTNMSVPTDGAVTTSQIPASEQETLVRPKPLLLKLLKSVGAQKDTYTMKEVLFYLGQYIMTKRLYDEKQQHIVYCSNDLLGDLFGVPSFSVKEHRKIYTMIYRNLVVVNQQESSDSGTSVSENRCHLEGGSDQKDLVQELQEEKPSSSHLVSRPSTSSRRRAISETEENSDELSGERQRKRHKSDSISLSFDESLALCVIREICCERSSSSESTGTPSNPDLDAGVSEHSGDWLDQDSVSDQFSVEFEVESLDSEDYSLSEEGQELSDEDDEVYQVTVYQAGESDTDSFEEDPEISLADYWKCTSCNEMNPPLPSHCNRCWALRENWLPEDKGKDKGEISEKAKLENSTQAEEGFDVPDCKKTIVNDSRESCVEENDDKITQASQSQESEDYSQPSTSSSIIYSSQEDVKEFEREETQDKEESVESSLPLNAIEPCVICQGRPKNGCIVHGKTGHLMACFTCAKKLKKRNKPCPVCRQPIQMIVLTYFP
For assay [2], the target named is T1, Mdm2. Description: Fluorescence polarization. As to conditions: read-out: inhibition constant (Ki) of Mdm2; FP assay, competition with p53-like peptide. An outline of the steps: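 Competitive fluorescence polarization assay: a fluorescent p53-like peptide is bound to recombinant Mdm2 and displaced by the test compound across a range of concentrations, giving dose–response curves. The binding constant and inhibition curves were fitted to derive Ki.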
(In general: Polarisation of emitted light reports the rotation of a fluorescent probe.)
Target sequence in this assay (Q00987 1-118): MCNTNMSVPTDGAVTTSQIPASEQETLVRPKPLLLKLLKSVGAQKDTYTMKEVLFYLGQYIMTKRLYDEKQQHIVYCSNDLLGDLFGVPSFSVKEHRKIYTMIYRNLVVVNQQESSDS

For assay [3], the target named is Mdm2/p53 complex (Homo sapiens, UniProt Q00987). Briefly: NMR-based antagonist induced dissociation assay. The note with it: read-out: dissociation constant (Kd) of the compound-Mdm2 interaction; AIDA-NMR; 14 μM Mdm2/p53 complex mixed with compound in 1:1 molar ratio. An outline of the steps: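 Variant of antagonist-induced dissociation NMR (SEI-AIDA). The preformed Mdm2/p53 complex (14 μM) is mixed with the test compound at a 1:1 molar ratio. The amount of p53 released from the complex is estimated from the 1D spectrum. The Kd of the Mdm2–compound interaction is then calculated from the released fraction.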
Chain of Mdm2/p53 complex (Q00987 1-118, one chain of several): as the sequence (Q00987 1-118) above

Turning to `Cc1cc(C)c(NC(=O)C2C(=O)Nc3sc4c(c3C(=O)N2Cc2ccc(Cl)cc2)CCCC4)c(C)c1` (centres unmarked) [5a-6, 3,4,6,7,8,9-Hexahydro-3-(N-mesityl)-carboxamide-4-(4-chlorobenzyl)-1H-benzothieno-[2,3-e]-1,4-diazepine-2,5-dione], in assay [1], the “interaction with Mdm2” value is recorded as “weak interaction”.

`O=C(NCc1ccccc1)C1C(=O)Nc2sc3c(c2C(=O)N1Cc1ccc(Cl)cc1)CCCC3` (centres unmarked) [5a-7, 3,4,6,7,8,9-Hexahydro-3-(N-benzyl)-carboxamide-4-(4-chlorobenzyl)-1H-benzothieno-[2,3-e]-1,4-diazepine-2,5-dione]: the Ki in assay [2] stood at 40 µM. The dissociation constant (Kd) in assay [3] was found to be 30 ± 20 µM.

For the compound `O=C(NCc1ccc(Cl)c(Cl)c1)C1C(=O)Nc2sc3c(c2C(=O)N1Cc1ccc(Cl)cc1)CCCC3` (centres unmarked) [5a-8, 3,4,6,7,8,9-Hexahydro-3-(N-3,4-dichlorobenzyl)-carboxamide-4-(4-chlorobenzyl)-1H-benzothieno-[2,3-e]-1,4-diazepine-2,5-dione], the Ki in assay [2] is 45 µM. For the same compound, the Kd in assay [3] worked out at 10 ± 6 µM.

What is called Ki is a measure of affinity in units of concentration, obtained from inhibition or displacement. What is called Kd is the equilibrium constant for the complex coming apart.
